Data from ChEMBL document CHEMBL1153179, “Optimization of orally bioavailable alkyl amine renin inhibitors” (Bioorg Med Chem Lett, 2010).
Blank lines part the entries; values can stand above or below the molecule they belong to. Active and inactive are the calls of the source. The calls are words filed in the database; no cut-off is given here.

What was measured:
[1] = Cmax in rat at 10 mg/kg, po; assay type: ADME, organism-based; set-up: dose 10 mg/kg, route oral; conditions: in vivo
[2] = Tmax in rat at 10 mg/kg, po; assay type: ADME, organism-based; set-up: dose 10 mg/kg, route oral; conditions: in vivo
[3] = target: T1, Renin (Homo sapiens, UniProt P00797); assay: Inhibition of human recombinant renin assessed as decrease in plasma renin activity by competitive radioimmunoassay in presence of human plasma
T1 sequence (P00797 whole entry): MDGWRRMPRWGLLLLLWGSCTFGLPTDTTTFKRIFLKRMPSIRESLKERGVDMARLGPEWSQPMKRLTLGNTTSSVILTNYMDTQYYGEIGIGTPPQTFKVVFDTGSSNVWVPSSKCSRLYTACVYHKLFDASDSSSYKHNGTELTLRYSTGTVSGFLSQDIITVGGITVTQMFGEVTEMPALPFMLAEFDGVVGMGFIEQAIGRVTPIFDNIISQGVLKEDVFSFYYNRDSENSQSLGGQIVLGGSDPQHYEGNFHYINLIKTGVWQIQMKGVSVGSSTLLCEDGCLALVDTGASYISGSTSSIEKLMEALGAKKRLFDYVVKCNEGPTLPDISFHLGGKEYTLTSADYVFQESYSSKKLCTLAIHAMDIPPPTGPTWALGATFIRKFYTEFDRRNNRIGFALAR

[4] = target: T1, Renin; assay: Inhibition of trypsin-activated human recombinant renin
[5] = Half life in rat at 10 mg/kg, po; assay type: ADME, organism-based; set-up: dose 10 mg/kg, route oral; conditions: in vivo
[6] = Oral bioavailability in rat at 10 mg/kg; assay type: ADME, organism-based; conditions: in vivo
[7] = AUC (0 to t) in rat at 10 mg/kg, po; assay type: ADME, organism-based, Plasma; set-up: dose 10 mg/kg, route oral; conditions: plasma
[8] = Clearance in rat at 2 mg/kg, iv; assay type: ADME, organism-based; set-up: dose 2 mg/kg, route intravenous; conditions: in vivo
[9] = Volume of distribution at steady state in rat at 10 mg/kg, po or 2 mg/kg, iv; assay type: ADME, organism-based; conditions: in vivo, read-out: Vdss
[10] = Selectivity for human recombinant renin over cathepsin D
[11] = Half life in human liver microsomes; assay type: ADME, Microsome
[12] = Half life in cynomolgus monkey at 1 mg/kg, po; assay type: ADME, organism-based, Macaca fascicularis; set-up: dose 1 mg/kg, route oral; conditions: in vivo
[13] = system: Rattus norvegicus; assay: Reduction in mean blood pressure in double transgenic rat model of hypertension at 10 mg/kg, po after >20 hrs; assay type: functional, organism-based; set-up: dose 10 mg/kg
Outline: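 Double transgenic rats expressing human renin and human angiotensinogen (dTGR) given a single 10 mg/kg oral dose; mean arterial pressure followed over 24 h against vehicle-treated animals, with statistical significance assessed.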

[14] = Tmax in cynomolgus monkey at 1 mg/kg, po; assay type: ADME, organism-based, Macaca fascicularis; set-up: dose 1 mg/kg, route oral; conditions: in vivo
[15] = Clearance in cynomolgus monkey at 1 mg/kg, iv; assay type: ADME, organism-based, Macaca fascicularis; set-up: dose 1 mg/kg, route intravenous; conditions: in vivo
[16] = Cmax in cynomolgus monkey at 1 mg/kg, po; assay type: ADME, organism-based, Macaca fascicularis; set-up: dose 1 mg/kg, route oral; conditions: in vivo
[17] = Selectivity for human recombinant renin over cathepsin E
[18] = Oral bioavailability in cynomolgus monkey at 1 mg/kg; assay type: ADME, organism-based, Macaca fascicularis; conditions: in vivo
Outline: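 Cynomolgus monkeys were dosed with the fumarate salt orally at 1 mg/kg and intravenously at 1 mg/kg. Oral bioavailability (F, %) was reported alongside oral Cmax, tmax, AUC(0-t), oral t1/2, IV clearance and Vss.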

[19] = AUC (0 to t) in cynomolgus monkey at 1 mg/kg, po; assay type: ADME, organism-based, Macaca fascicularis; set-up: dose 1 mg/kg, route oral; conditions: plasma
[20] = Selectivity for human recombinant renin over beta-secretase
[21] = Volume of distribution at steady state in cynomolgus monkey at 1 mg/kg, iv or 1 mg/kg, po; assay type: ADME, organism-based, Macaca fascicularis; conditions: in vivo, read-out: Vdss

Structure (SMILES): CNC[C@H](CC1CCCCC1)NC(=O)N1CCC[C@@H]([C@@](O)(CCCNC(=O)NC)c2cccc(Cl)c2)C1
IC50 [3]: 141 nM
IC50 [4]: 46 nM

Structure (SMILES): CNC[C@H](CC1CCCCC1)NC(=O)N1CCC[C@@H]([C@@](O)(CCCNC(N)=O)c2cccc(Cl)c2)C1
IC50 [3]: 200 nM
IC50 [4]: 31 nM

Structure (SMILES): CNC[C@H](CC1CCCCC1)NC(=O)N1CCC[C@@H]([C@@H](OCCNC(=O)OC)c2cc(F)ccc2F)C1
IC50 [3]: 2.7 nM
IC50 [4]: 0.62 nM

Structure (SMILES): CNC[C@H](CC1CCCCC1)NC(=O)N1CCC[C@@H]([C@@H](OCCNC(=O)OC)c2ccccc2)C1
IC50 [3]: 2.9 nM
IC50 [4]: 1.17 nM

Structure (SMILES): CCCC(=O)NCCC[C@@](O)(c1cccc(Cl)c1)[C@@H]1CCCN(C(=O)N[C@H](CNC)CC2CCCCC2)C1
IC50 [4]: 57 nM

Structure (SMILES): CCNC[C@H](CC1CCCCC1)NC(=O)N1CCC[C@@H]([C@@H](OCCNC(=O)OC)c2cccc(F)c2)C1
IC50 [3]: 18 nM
IC50 [4]: 2.1 nM

Structure (SMILES): CNC[C@H](CC1CCCCC1)NC(=O)N1CCC[C@@H]([C@@H](OCCNC(=O)OC)c2ccc(F)c(F)c2)C1
IC50 [3]: 16.6 nM
IC50 [4]: 2.5 nM

Structure (SMILES): CNC[C@H](CC1CCCCC1)NC(=O)N1CCC[C@@H]([C@@H](OCCNC(=O)OC)c2cc(Cl)ccc2F)C1
IC50 [3]: 2.1 nM
IC50 [4]: 0.62 nM

Structure (SMILES): CNC[C@H](CC1CCCCC1)NC(=O)N1CCC[C@@H]([C@@](O)(CCCNC(C)=O)c2cccc(Cl)c2)C1
IC50 [3]: 16 nM
clearance [8]: 23 mL/min/kg
Vd [9]: 117 L/kg

Structure (SMILES): CNC[C@H](CC1CCCCC1)NC(=O)N1CCC[C@@H]([C@@](O)(CCCNS(C)(=O)=O)c2cccc(Cl)c2)C1
IC50 [4]: 177 nM

Second part, led by results:

Cmax [1]: 123 ng/mL
Tmax [2]: 2 h
IC50 [3]: 1.8 nM
IC50 [4]: 0.59 nM
half-life [5]: 12.7 h
bioavailability [6]: 22.1%
AUC(0-t) [7]: 380 ng·h/mL
clearance [8]: 58 mL/min/kg
Vd [9]: 61 L/kg
Structure (SMILES): CNC[C@H](CC1CCCCC1)NC(=O)N1CCC[C@@H]([C@@H](OCCNC(=O)OC)c2cccc(F)c2)C1

Cmax [1]: 63 ng/mL
Tmax [2]: 4 h
IC50 [3]: 2.6 nM
IC50 [4]: 0.48 nM
half-life [5]: 7.8 h
bioavailability [6]: 7.2%
AUC(0-t) [7]: 201 ng·h/mL
clearance [8]: 53 mL/min/kg
Vd [9]: 51 L/kg
Structure (SMILES): COC(=O)NCCO[C@@H](c1cccc(Cl)c1)[C@@H]1CCCN(C(=O)N[C@H](CN)CC2CCCCC2)C1

IC50 [3]: 1.2 nM
IC50 [4]: 0.23 nM
Structure (SMILES): CNC[C@H](CC1CCCCC1)NC(=O)N1CCC[C@@H]([C@@H](OCCNC(=O)OC)c2cc(F)cc(F)c2)C1

Cmax [1]: 94 ng/mL
Selectivity ratio [10]: > 1000
half-life [11]: > 0.5 h
half-life [12]: 29.2 h
Tmax [2]: 3 h
IC50 [3]: 0.82 nM
Tmax [14]: 1 h
clearance [15]: 11.7 mL/min/kg
Cmax [16]: 33.3 ng/mL
Selectivity ratio [17]: > 1000
IC50 [4]: 0.48 nM
half-life [5]: 9.7 h
bioavailability [18]: 9.9%
bioavailability [6]: 9.4%
AUC(0-t) [7]: 301 ng·h/mL
clearance [8]: 36 mL/min/kg
AUC(0-t) [19]: 130 ng·h/mL
Selectivity ratio [20]: > 1000
Vd [21]: 9.8 L/kg
Vd [9]: 19 L/kg
Structure (SMILES): CNC[C@H](CC1CCCCC1)NC(=O)N1CCC[C@@H]([C@@H](OCCNC(=O)OC)c2cccc(Cl)c2)C1
Activity [13]: Active

IC50 [3]: 4 nM
IC50 [4]: 0.47 nM
Structure (SMILES): CNC[C@H](CC1CCCCC1)NC(=O)N1CCC[C@@H]([C@@H](OCCNC(=O)OC)c2cccc(C)c2)C1
